Source: ChEMBL document CHEMBL1127795, “Small-molecule immunostimulants. Synthesis and activity of 7,8-disubstituted guanosines and structurally related compounds” (1994)

Experiments:
Mus musculus [1] = species on record: Mus musculus; experiment: Percent of maximum response was tested to augment the antibody response of B cells to sheep red blood cell challenge; assay type: functional
In short: (§1)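 CBA/CaJ spleen cells depleted of T cells with anti-T cell monoclonal antibody (1:1000, 30 min, 4 °C) then complement (37 °C, 45 min). Cultured ± 0.1% SRBC antigen in serum-containing medium with compound from zero to 10⁻³ M for 4 d. Plaque-forming cells counted in agarose with guinea pig complement. ED50 and maximal response relative to a concurrent standard.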

Mus musculus [2] = species on record: Mus musculus; experiment: Augment antibody response of B cells to sheep red blood cell (SRBC) challenge (adjuvanticity); assay type: functional; settings: read-out: ED50 (the source's name); in short: as §1
Mus musculus [3] = species on record: Mus musculus; experiment: Percent of maximum response was tested for its ability to act as B-cell mitogens (mitogenicity); assay type: functional
In short: (§2)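 CBA/CaJ mouse spleen cells (1 × 10⁵/0.2 mL) exposed to graded compound concentrations, dissolved in water or DMSO and diluted in medium, for 24 h. [³H]thymidine then added for a further 24 h; incorporation by scintillation counting. ED50 and maximal response expressed relative to a concurrently run standard (loxoribine in most cases).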

YAC-1 [4] = experiment: Percent of maximum response was tested for its ability to stimulate the natural killer response in murine in vitro cell assays; assay type: functional, Mus musculus
Mus musculus [5] = species on record: Mus musculus; experiment: Ability to act as B-cell mitogens; assay type: functional; settings: read-out: ED50 (the source's name); in short: as §2
YAC-1 [6] = experiment: Stimulation of natural killer (NK) response in Yac-1 cell line (mouse, lymphoma); assay type: functional; settings: read-out: ED50 (the source's name)
YAC-1 [7] = experiment: Stimulation of natural killer (NK) response in Yac-1 cell line (mouse, lymphoma); Neg indicates a response lower than vehicle control; assay type: functional, cell-based

EC50 (Mus musculus [5]) [µM] | SMILES | Max response (Mus musculus [1]) [%] | EC50 (Mus musculus [2]) [µM] | Max response (Mus musculus [3]) [%] | Max response (YAC-1 [4]) [%] | EC50 (YAC-1 [6]) [µM] | ED50 (YAC-1 [7])
– | C=CCn1c(=O)n(CCC(COCc2ccccc2)COCc2ccccc2)c2nc(N)nc(O)c21 | 68 | 7 | – | – | – | –
117 | NC(=O)Cn1c(=O)n(C2OC(CO)[C@@H](O)[C@H]2O)c2nc(N)nc(O)c21 (stereo not given in full) | 32 | 190 | 72 | 42 | 90 | –
– | C=CCn1c(=O)n([C@@H]2O[C@H](CO)[C@H]3OC(CCC)(CCC)O[C@H]32)c2nc(N)nc(O)c21 | 123 | 4 | 38 | 56 | 11 | –
– | C=CCn1c(=O)n(C2OC(CO[Si](c3ccccc3)(c3ccccc3)C(C)(C)C)[C@@H](O)[C@H]2O)c2nc(N)nc(O)c21 (stereo not given in full) | 33 | 18 | – | 15 | – | Negative
– | [N-]=[N+]=NCC(O)Cn1c(=O)n(C2OC(CO)[C@@H](O)[C@H]2O)c2nc(N)nc(O)c21 (stereo not given in full) | 91 | 39 | – | – | – | –
– | COc1ccc(CCNCC(O)Cn2c(=O)n(C3OC(CO)[C@@H](O)[C@H]3O)c3nc(N)nc(O)c32)cc1OC (stereo not given in full) | 3 | – | – | – | – | –
50 | C=CCn1c(=S)n(C2OC(COC(C)=O)[C@H]3OC(C)(C)O[C@@H]23)c2nc(N)nc(O)c21 (stereo not given in full) | 141 | 50 | 20 | 30 | 30 | –
47 | C=CCn1c(=O)n([C@@H]2O[C@H](CO)[C@H]3OC(=O)O[C@H]32)c2nc(N)nc(O)c21 | 50 | 3 | 97 | 90 | 20 | –
– | Cn1c(=O)n([C@@H]2O[C@H](CO)[C@H]3OC(C)(C)O[C@H]32)c2nc(N)nc(O)c21 | 193 | 168 | 17 | – | – | –
– | CC1(C)O[C@@H]2[C@H](O1)[C@@H](CO)O[C@H]2n1c(=O)n(C/C=C/c2ccccc2)c2c(O)nc(N)nc21 | 16 | – | 10 | – | – | –
– | Nc1nc(O)c2c(n1)n(C1OC(CO)[C@@H](O)[C@H]1O)c(=O)n2CCCl (stereo not given in full) | 101 | 4 | – | 83 | 19 | –
532 | Nc1nc(O)c2nc(S)n([C@@H]3O[C@H](CO)[C@@H](O)[C@H]3O)c2n1 | 100 | 50 | 100 | – | – | –
– | C=CCn1c(=O)n(Cc2ccccc2)c2nc(N)nc(O)c21 | 25 | 5 | – | – | – | –
– | C=CCn1/c(=N\C#N)n([C@H]2OC(CO)[C@@H](O)[C@H]2O)c2nc(N)nc(O)c21 (stereo not given in full) | 85 | 156 | – | – | – | –
– | C=CCn1c(=O)n([C@@H]2O[C@H](CO)[C@H]3OC(C)(CCC(=O)O)O[C@H]32)c2nc(N)nc(O)c21 (stereo not given in full) | – | – | – | 0 | – | Negative
52 | CCCn1c(=O)n(C2CCC(CO)O2)c2nc(N)nc(O)c21 (stereo not given) | 118 | 6 | 84 | 102 | 14 | –
819 | C=CCn1c(=O)n(C2OC(COC(=O)COC)[C@@H](OC(=O)COC)[C@H]2OC(=O)COC)c2nc(NC(=O)COC)nc(O)c21 (stereo not given in full) | 216 | 28 | 53 | 60 | 150 | –
34 | C=CCn1c(=S)n(C2OC(COC(C)=O)[C@@H](OC(C)=O)[C@H]2OC(C)=O)c2nc(N)nc(O)c21 (stereo not given in full) | 141 | 5 | 96 | – | – | –
100 | CCCCn1c(=O)n(C2OC(CO)[C@@H](O)[C@H]2O)c2nc(N)nc(O)c21 (stereo not given in full) | 86 | 11 | 70 | – | – | –
295 | C=CCn1c(=S)n(C2OC(COC(C)=O)[C@@H](OC(C)=O)[C@H]2OC(C)=O)c2nc(NC(C)=O)nc(O)c21 (stereo not given in full) | 60 | 7 | 134 | 77 | 5 | –
– | N#Cc1ccc(Cn2c(=O)n(C3OC(CO)[C@@H](O)[C@H]3O)c3nc(N)nc(O)c32)cc1 (stereo not given in full) | 50 | 15 | – | 0 | – | Negative
– | NCC(O)Cn1c(=O)n(C2OC(CO)[C@@H](O)[C@H]2O)c2nc(N)nc(O)c21 (stereo not given in full) | 110 | 28 | – | – | – | –
– | C=CCn1c(=O)n(C2CN(C(c3ccccc3)c3ccccc3)CC(CO)O2)c2nc(N)nc(O)c21 (stereo not given) | – | – | – | 46 | 12 | –
45 | C=CCn1c(=S)n([C@@H]2O[C@H](CO)[C@H]3OC(C)(C)O[C@H]32)c2nc(N)nc(O)c21 | 89 | 55 | 9 | 30 | 40 | –

EC50 (Mus musculus [5]) [µM] | SMILES | Max response (Mus musculus [1]) [%] | EC50 (Mus musculus [2]) [µM] | Max response (Mus musculus [3]) [%] | Max response (YAC-1 [4]) [%] | EC50 (YAC-1 [6]) [µM] | ED50 (YAC-1 [7])
– | N#Cc1cccc(Cn2c(=O)n(C3OC(CO)[C@@H](O)[C@H]3O)c3nc(N)nc(O)c32)c1 (stereo not given in full) | 16 | 3 | – | 11 | – | Negative
52 | Cn1c(=O)n(C2OC(CI)[C@@H](O)[C@H]2O)c2nc(N)nc(O)c21 (stereo not given in full) | 32 | – | 4 | – | – | –
– | CCn1c(=O)n(C2OC(CO)[C@@H](O)[C@H]2O)c2nc(N)nc(O)c21 (stereo not given in full) | 82 | 15 | 82 | – | – | –
– | Nc1nc(O)c2c(n1)n(C1OC(CO)[C@@H](O)[C@H]1O)c(=O)n2CC(O)CSc1ccccc1 (stereo not given in full) | 12 | 142 | – | – | – | –
630 | CCOC(=O)Cn1c(=O)n(C2OC(CO)[C@@H](O)[C@H]2O)c2nc(N)nc(O)c21 (stereo not given in full) | 86 | 48 | 58 | – | – | –
233 | C=CCn1c(=O)n(C2OC(CO)[C@@H](O)C2O)c2nc(N)nc(O)c21 (stereo not given in full) | 143 | 17 | 76 | 68 | 60 | –
– | C=CCn1c(=S)n(C2OC(CO)[C@@H](O)C(O)[C@H]2O)c2nc(N)nc(O)c21 (stereo not given in full) | 5 | 1 | – | 3 | – | Negative
13 | C=CCn1c(=S)n(COCCO)c2nc(N)nc(O)c21 | 9 | 14 | 7 | 28 | 55 | –
– | Nc1nc(O)c2c(n1)n(C1OC(CO)[C@@H](O)[C@H]1O)c(=O)n2Cc1ccc(OCc2ccccc2)cc1 (stereo not given in full) | 5 | 8 | – | 6 | – | Negative
11 | C=CCn1c(=O)n(CCCC)c2nc(N)nc(O)c21 | 77 | 2 | 36 | 21 | 4 | –
– | Nc1nc(O)c2c(n1)n(C1OC(CO)[C@@H](O)[C@H]1O)c(=O)n2Cc1ccccc1 (stereo not given in full) | 110 | 6 | – | – | – | –
– | C=CCn1c(=O)n(C2OC(COC(=O)CCC)[C@@H](OC(=O)CCC)[C@H]2OC(=O)CCC)c2nc(NC(=O)CCC)nc(O)c21 (stereo not given in full) | 109 | 53 | – | 12 | – | Negative
600 | CCCCCCn1c(=O)n(C2OC(CO)[C@@H](O)[C@H]2O)c2nc(N)nc(O)c21 (stereo not given in full) | – | – | 11 | – | – | –
820 | CN(C)CCCn1c(=O)n(C2OC(CO)[C@@H](O)[C@H]2O)c2nc(N)nc(O)c21 (stereo not given in full) | 83 | 194 | 63 | – | – | –
– | C=CCn1c(=O)n(CCCCCCCC)c2nc(N)nc(O)c21 | 130 | 37 | – | – | – | –
120 | Cn1c(=O)n(C2OC(CO)[C@@H](O)[C@H]2O)c2nc(N)nc(O)c21 (stereo not given in full) | 99 | 10 | 100 | 72 | 56 | –
– | Nc1nc(O)c2c(n1)n(C1OC(CO)[C@@H](O)[C@H]1O)c(=O)n2Cc1ccc(Cl)cc1 (stereo not given in full) | 15 | 14 | – | 27 | 180 | –
4500 | Nc1nc(O)c2c(n1)n(C1OC(CO)[C@@H](O)[C@H]1O)c(=O)n2C/C=C/c1ccccc1 (stereo not given in full) | 73 | 103 | 5 | – | – | –
20 | C=CCn1c(=S)n(C2OC(CO)[C@@H](O)[C@H]2O)c2nc(N)nc(O)c21 (stereo not given in full) | 100 | 1 | 151 | – | – | –
– | Nc1nc(O)c2c(n1)n(C1OC(CO)[C@@H](O)[C@H]1O)c(=O)n2CC(O)CO (stereo not given in full) | 136 | 45 | – | – | – | –
485 | C=CCSc1nc2c(O)nc(N)nc2n1C1OC(CO)[C@@H](O)[C@H]1O (stereo not given in full) | 107 | 107 | 57 | – | – | –
– | Nc1nc(O)c2c(n1)n(C1OC(CO)[C@@H](O)[C@H]1O)c(=O)n2CC(O)CN1CCN(c2ccc(F)cc2)CC1 (stereo not given in full) | 16 | – | – | – | – | –
2400 | COc1ccc(Cn2c(=O)n(C3OC(CO)[C@@H](O)[C@H]3O)c3nc(N)nc(O)c32)cc1 (stereo not given in full) | 44 | 135 | 14 | – | – | –

SMILES | EC50 (Mus musculus [5]) [µM] | Max response (Mus musculus [1]) [%] | EC50 (Mus musculus [2]) [µM] | Max response (Mus musculus [3]) [%] | Max response (YAC-1 [4]) [%] | EC50 (YAC-1 [6]) [µM] | ED50 (YAC-1 [7])
C=CCn1c(=[Se])n(C2OC(CO)[C@@H](O)[C@H]2O)c2nc(N)nc(O)c21 (stereo not given in full) | 118 | 70 | 15 | 107 | – | – | –
